System: MS2 coat protein
Assay: apparent Kd, MS2 coat protein; higher = weaker binding; RNA-MaP array; FMN 200 µM where present
How it was run: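 Designs were transcribed by stalled E. coli RNA polymerase on Illumina sequencing-chip clusters. They were titrated with SNAP-549-labelled MS2 coat protein from 0.7 or 1.5 nM, doubling to 3 µM, in 100 mM Tris-HCl pH 7.5, 80 mM KCl, 4 mM MgCl2, BSA, DTT, yeast tRNA and Tween-20, without and then with constant ligand. The apparent Kd is the median of filtered per-cluster fits after normalisation of green signal to red-channel RNA signal and control-cluster median Fmax.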

[1] = designed as: OFF switch for flavin mononucleotide, no ligand
[2] = ligand present: flavin mononucleotide, designed as: OFF switch for flavin mononucleotide
[3] = designed as: ON switch for flavin mononucleotide, no ligand
[4] = ligand present: flavin mononucleotide, designed as: ON switch for flavin mononucleotide

Sequence	apparent Kd [1]	apparent Kd [2]	apparent Kd [3]	apparent Kd [4]
UAUAUAUAGUAAGGAUAUGUAAUUAUUUUAUCAACAGAAGGUACUGACAUGAGGAUCACCCAUGUUUUAGUGUGGGCAUGUAGA	87.9 nM	111 nM	–	–
AACCUGAGGCUUUGCUUUAGGUGAACAUGAGGAUCACCCAUGUAGGAUAUGGUAGGCUUUGCUUACCAGAAGGACAUAUUAAUU	39.3 nM	86.1 nM	–	–
AAAGUGCAAGGAUAUAUAUGAAAAGUUACGAAAGUAACAAAACAUGAGGAUCACCCAUGUAGAAGGUGCACAAA	27.8 nM	24.4 nM	–	–
ACAUAGUUAGGAUAUGCUGCUCGUCACUUGCGUGAUGAGUAGCAGAAGGAACAUGAGGAUCACCCAUGUAAAAA	28.3 nM	25.5 nM	–	–
UAUUACAGAUAAGGAUAUUGACAUGAGGAUCACCCAUGUAUUUGGGAAUGUUUACUGAAUUCUUACGAGAAGGUAUACGUACUU	128 nM	98.7 nM	–	–
GCUAGAUUUGCAGGAUAUUGUAAUUUAUUAUUUCAAGAAGGGCAUUACAUGAGGAUCACCCAUGUCAUCCUAUGGUUUACUAGC	9.57 nM	23.1 nM	–	–
AGGUAACAUGAGGAUCACCCAUGUCAGGAUAUCAGGAAGAUUAGAAUAGAGUAGAGGAUGAGAAGGGACUAUAU	32 nM	30.3 nM	–	–
CUCCUGUGAUUAGGAUAUGUGCGCACUGUGCUAGCAGAAGGGAUCACAUGAGGAUCACCCAUGUGAGUAGCUCACUGUAAAGGG	111 nM	107 nM	–	–
AAUCCACAUGAGGAUCACCCAUGUCAGGAUAUUGUUACUAGAGCGCACCUGUGUUCUACGAGAAGGGACUAAAC	12 nM	12.2 nM	–	–
AAUAAACUCACAGGAUAUAGCAGAGGUCGCCUGAACUUACAGGCGACGAUGCUAGAAGGGUGACCACAUGAGGAUCACCCAUGU	–	–	825 nM	136 nM
AAUAAACAUGAGGAUCACCCAUGUCAGGAUAUCCAUUUGUUUUUGUUGGUUUUUUUUUGGAGAAGGGACGCUUA	87.3 nM	63 nM	–	–
CAUGUCCUCACAGGAUAUGCUGGACUUUGUCCAGCAGAAGGGUGAACAUGAGGAUCACCCAUGUUGUGGACAUGUAUAUUUAAG	–	–	228 nM	575 nM
AAAAGGCUAGGAUAUACAUGAGGAUCACCCAUGUGUACUGGACAUGCGGUAUGCGGAUGUAGAAGGAGUAUAAA	23.4 nM	62.4 nM	–	–
UGUGCGUUGAUCUUCGAUCGGUGUACAUGAGGAUCACCCAUGUAGGAUAUUCAAAGACGCAGAUAGGAGAAGGACAUCGGAUUU	18.8 nM	17 nM	–	–
UAAAAGUGAGGAUAUACAUUAAGGUAAGUCCGGAUGCGAAGACAUGAGGAUCACCCAUGUAGAAGGCACACAAA	32.1 nM	146 nM	–	–
CGGAGACAUGAGGAUCACCCAUGUCGUCGUCACAGAGGAUAUGGGAGCGUCAGGGACGCAUCAGAAGGCUGAAAGC	–	–	32.5 nM	19.1 nM
GACACUAUGUUUGUCAGAUAGAGAGAGGAUAUGGCUCAUGUGACAUGAGGAUCACCCAUGUAUAAUCAGAAGGCUCGAGUACGA	–	–	45.9 nM	16.3 nM
UGGUACUAGGGAGGAUAUGGGAAGAUACAUGAGGAUCACCCAUGUUUAAGAAUGGCGAGAGGCAACUAGAAGGCCCUAGUACCU	–	–	271 nM	15.6 nM
CUUAAACAUGAGGAUCACCCAUGUGAGGAUAUGAUGCGAAUAAAGAAAGAAGAAAGCAUCAGAAGGCACAUAUG	86.9 nM	236 nM	–	–
AUGCUUCACACAGGAUAUACAUGAGGAUCACCCAUGUGUCCACCGUAGCUGACACGAGCUACGCUGUAGAAGGGUGUGAAGCAU	19.3 nM	52.8 nM	–	–
UUCUUUCCUCAUGUACAUGAGGAACAUGAGGAUCACCCAUGUAGAAGGAUUUCAAUUAAAUUAAAAUAGGAUAUACAUAUAUUU	15.8 nM	16.4 nM	–	–
GGUUGGCAGCUAGGAUAUGGGCGGUCACAUGAGGAUCACCCAUGUCAACAUCAAAACCAGAUUAACCAGAAGGAGCUGCGGGUU	–	–	14.8 nM	87.7 nM
CAGGUAGACUGAGGAUAUACAAUAAACAGCUAGUCUAUCUAGCUGCCUACAUGAGGAUCACCCAUGUAGAAGGCAGUCUGCCUG	16.2 nM	16.6 nM	–	–
UCGGCGCGAGGAUAUGCGGUUUGUGCUUUGGGCCCUGGCGUACAUGAGGAUCACCCAUGUAGAAGGCGCGCCGC	19.5 nM	19.6 nM	–	–

Sequence	apparent Kd [1]	apparent Kd [2]	apparent Kd [3]	apparent Kd [4]
UGGUACUAGGGAGGAUAUGGGAAGAUACAUGAGGAUCACCCAUGUUUAAGAAUGCCGAGAGGCAACUAGAAGGCCCUAGUACUU	–	–	448 nM	20.2 nM
CUUUUGUGAGGAUAUCAGUAGUAAAUUAAUAAAAUUACUACUGAGAAGGCACAUGAGGAUCACCCAUGUUCCUC	42.6 nM	285 nM	–	–
CGAAAUGAUAGAGGAUAUGUUUUACAUGAGGAUCACCCAUGUGUACAUGGAUUAAUAUAUAAGUAACAGAAGGCUAUUCAAUCG	18.6 nM	17.3 nM	–	–
GGAUAGGACAGAGGAUAUACGUGCUAGAGAUACUAUCAAAAUUUCCUCACAUGAGGAUCACCCAUGUAGAAGGCUGUCCUAUCG	270 nM	52.1 nM	–	–
AAUAACAGAGGAUAUACUAUUUUAUGUAUUUAUUAUUUUAAACAUGAGGAUCACCCAUGUAGAAGGCUGAAUAA	19.8 nM	20.7 nM	–	–
AAACCGUGUGGAGGAUAUGCAGUUGAGGUGAGGUGGCAACUCUAUACGACCGCAGAAGGCCACAUGAGGAUCACCCAUGUAGGU	293 nM	61.5 nM	–	–
UGUCGGAGCAGAGGAUAUUACAUGAGGAUCACCCAUGUAUGAACCAAUAGCUGGAAACAGCAAAGUAAGAAGGCUGCUCCGACA	6.28 nM	79.4 nM	–	–
CCGAGAAGGAGAGGAUAUGGACAUGAGGAUCACCCAUGUACAUGGGAAUAUAUACUGAAUUUUUACUAGAAGGCUUACAUAAAU	17.8 nM	14 nM	–	–
UGUUACUAGUAAGGAUAUACUUGCGAUAAGCUUGUAGAAGGUACAGUCUUUUGUAUAACAUGUUUACAUGAGGAUCACCCAUGU	–	–	9.71 nM	8.78 nM
AUGCUAGUGUGAGGAUAUUAGACAUGAGGAUCACCCAUGUGUAAGAUCAUGACGAUCACGCAUGAUAAGAAGGUACAUUAGCAU	54.6 nM	99.7 nM	–	–
GGUGCACGCACAGGAUAUCCGGCGGAGCUCGUCGGAGAAGGGUGACAUGAGGAUCACCCAUGUACGUGCAACCCAGUUUGAGGG	–	–	59.6 nM	28.5 nM
CCAUAAAAGAUCCAAAAUUACAACAUGAGGAUCACCCAUGUGCAGGAUAUCGUGACAGUGAAGUACGAGAAGGGCAGACACUGC	197 nM	208 nM	–	–
AACGUGUAAGGAUAUGCUGCUCGUCACGAAAGUGAUGAGUAGCAGAAGGUACAUGAGGAUCACCCAUGUAAAGA	31.8 nM	67 nM	–	–
CUUUUGUGAGGAUAUUAGUUGUAAAUAAAUAAAAUUACUACUGAGAAGGCACAUGAGGAUCACCCAUGUUCCUC	33.3 nM	161 nM	–	–
CAUUUGUGAGGAUAUCAGGUGUGCUAGCGUACUGGUACAUCUGAGAAGGCACAUGAGGAUCACCCAUGUUCCUU	12.8 nM	30 nM	–	–
GGUUAUUGCAAGGAUAUGCUUUUUUUUUAUUUUGCAGAAGGUGCAACAUGAGGAUCACCCAUGUUGGAGGGUUU	21.7 nM	31.9 nM	–	–
ACGACGAAAGUCGAACGAUGUAGCAGAAGGACAUGAGGAUCACCCAUGUCAGCUGUAACAGCCAUGUAGGAUAUGCUACAUCGG	4.37 nM	5.85 nM	–	–
ACCGAACAUGAGGAUCACCCAUGUGAGGAUAUAGACGCGUAUUUAACGCGUAACAAAACUAGAAGGCACUGGGC	27.2 nM	16.1 nM	–	–
UUUUACGUAGGAUAUACAUUUUUUUUAUUAUUUUCAUUAUUACAUGAGGAUCACCCAUGUAGAAGGACGAUUUU	22.8 nM	22 nM	–	–
UAAAUGUGAGGAUAUUCGAUGAACUCGGAGACGAGUUUAUCGGAGAAGGCACAUGAGGAUCACCCAUGUUCCUU	22.3 nM	225 nM	–	–
AUCCGGCGUGUAGGAUAUGGAUCCGAUUAGGAUCCAGAAGGACAUGAGGAUCACCCAUGUACAUGUAAACAGUCAUCACCGGAG	10.2 nM	56.4 nM	–	–
CACAACCAGGGAGGAUAUACAUGAGGAUCACCCAUGUUCGGCUCCCAUGCAGGAUGCCGUCCCGUGUAGAAGGCCCAGCGAUAG	9.91 nM	32.2 nM	–	–
AUUAUACAUGAGGAUCACCCAUGUAAUUAAUUAAUUAAGAUCAAGGAUAUCAGCUCGAAUAGAGCUGAGAAGGUGAUCACAUGU	–	–	330 nM	287 nM
UUACUCAUGUAAGGAUAUGCAGCCGUUUCGGCUGCAGAAGGUACUAUAAUACAUGAGGAUCACCCAUGUCUUUUUAAUUUAGAU	–	–	195 nM	77 nM

— the EternaBench riboswitch data
